Results taken from PubChem BioAssay AID488986 (Sanford-Burnham Center for Chemical Genomics, 2010).
Calls of active or inactive are those of the source.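 The calls were made as follows: active = mean EC50 below 10 µM; inactive = the rest.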

target: Type-1 angiotensin II receptor (Homo sapiens) (UniProt P30556); assay: AGTR1 activation selectivity check – cell-based, CHO-K1 PathHunter, luminescence, set 2, selectivity assay for APJ agonist project, SAR follow-up (AID 488986); details: CHO-K1 AGTR1 PathHunter beta-arrestin, 90 min
In short: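 System: CHO-K1 human AT1 beta-arrestin recruitment cells; compound dosing: dose-response series, DMSO 1.32% final; times: cells overnight, compounds 90 min 25 °C, reagent 60 min; signal: luminescence from complemented beta-galactosidase fragments after detection reagent; controls: angiotensin II 1 µM final as high control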

Type-1 angiotensin II receptor (Homo sapiens), sequence (P30556 whole entry, looked up, the tested form may be a part): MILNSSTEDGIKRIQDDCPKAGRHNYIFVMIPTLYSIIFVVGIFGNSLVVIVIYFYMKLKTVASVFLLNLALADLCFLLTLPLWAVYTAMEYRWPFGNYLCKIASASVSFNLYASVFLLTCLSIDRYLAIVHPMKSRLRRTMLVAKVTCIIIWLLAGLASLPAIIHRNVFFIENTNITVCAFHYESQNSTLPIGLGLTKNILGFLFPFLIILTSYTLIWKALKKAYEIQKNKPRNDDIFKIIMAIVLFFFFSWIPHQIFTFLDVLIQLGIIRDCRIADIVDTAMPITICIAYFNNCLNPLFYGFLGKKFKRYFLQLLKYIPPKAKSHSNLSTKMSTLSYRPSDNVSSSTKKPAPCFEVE

| Structure (SMILES) | EC50 |
| --- | --- |
| CC1=C/C(=N/OS(=O)(=O)c2ccccc2)C(C(C)C)=CC1=O | > 79 µM (inactive) |
| CCOc1cc2[nH]c(=S)n(CCN3CCC(C)CC3)c(=O)c2cc1OCC | > 79 µM (inactive) |
| CC1=CC(=O)C(C2CCCCC2)=C/C1=N/OS(=O)(=O)c1ccccc1 | > 79 µM (inactive) |
| CCc1nnc(NC(=O)CSc2nc3cccnc3n2C2CCCCC2)s1 | > 79 µM (inactive) |
| Cc1cc(O)c(C2CCCCC2)cc1N=O | > 79 µM (inactive) |
| CC1=CC(=O)C(C(C)(C)C)=C/C1=N/OS(=O)(=O)c1ccccc1 | > 79 µM (inactive) |
| CCOc1ccc(S(=O)(=O)Nc2nc(-c3ccccc3)cs2)cc1 | > 79 µM (inactive) |
| CCOc1cc2[nH]c(=S)n(CCCC(=O)NCc3ccccn3)c(=O)c2cc1OCC | > 79 µM (inactive) |
| CCCCN(C)CCn1c(=S)[nH]c2cc(OCC)c(OCC)cc2c1=O | > 79 µM (inactive) |
| CCOc1cc2[nH]c(=S)n(CCN3CCCCC3CC)c(=O)c2cc1OCC (stereo not drawn) | > 79 µM (inactive) |
| CCN1C(c2ccccc2)=C(c2ccccc2)S/C1=C\C=C1/SC(=S)N(C)C1=O | 4.96 µM |

Next, values leading:

| EC50 | Structure (SMILES) |
| --- | --- |
| > 79 µM (inactive) | CCc1nnc(NC(=O)CSc2nc3cccnc3n2Cc2ccccc2)s1 |
| > 79 µM (inactive) | CC1=CC(=NOS(=O)(=O)c2ccccc2)C(C)=CC1=O |
| > 79 µM (inactive) | CC1=CC(=O)C=C/C1=N/OS(=O)(=O)c1ccc(C)cc1 |
| > 79 µM (inactive) | CC(C)C1=CC(=NOS(=O)(=O)c2ccccc2)C=C(C(C)C)C1=O |
| > 79 µM (inactive) | CCN1C(=O)/C(=C/C=C2/Sc3ccccc3N2CC)SC1=S |
| > 79 µM (inactive) | Cc1cc(C)n2nc3nc(N4CCCCC4)nc(-c4ccccc4)c3c2n1 |
| > 79 µM (inactive) | CCN1C(=O)/C(=C/C=C2/SC(c3ccccc3)=C(c3ccccc3)N2CC)SC1=S |
